Calls of active or inactive are those of the source. No cut-off for these calls is given here.
What was measured:
[1] = molecular target: D(2) dopamine receptor (Rattus norvegicus, UniProt P61169); experiment: Displacement of [3H]Spiroperidol from cloned rat dopamine D2L receptor expressed in HEK293 cells by liquid scintillation counting analysis; format: cell-based
Summary of the method: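 Competition with [3H]spiroperidol binding at cloned rat D2L and D3 receptors expressed in HEK-293 cells, giving Ki values; the selectivity ratio is D2L Ki divided by D3 Ki.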

[2] = tested on: HEK293; experiment: Selectivity ratio of Ki for cloned rat dopamine D2L receptor to Ki for cloned rat dopamine D3 receptor expressed in HEK293 cells; format: cell-based
Summary of the method: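 Competition with [3H]spiroperidol binding at cloned rat D2L and D3 receptors expressed in HEK-293 cells, giving Ki values; the selectivity ratio is D2L Ki divided by D3 Ki. Means ± SEM of 3−6 experiments, each in triplicate.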

[3] = molecular target: D(3) dopamine receptor (Rattus norvegicus, UniProt P19020); experiment: Displacement of [3H]Spiroperidol from cloned rat dopamine D3 receptor expressed in HEK293 cells by liquid scintillation counting analysis; format: cell-based
[4] = tested on: Rattus norvegicus; experiment: Reversal of reserpine-induced hypolocomotion in Sprague-Dawley rat at 10 umol/kg, ip administered 18 hrs post reserpine challenge measured for 6 hrs relative to reserpine-treated control; format: functional, organism-based
Summary of the method: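 Male and female Sprague−Dawley rats (220−225 g) were given reserpine 5.0 mg/kg sc 18 h beforehand and acclimatized in chambers for 1 h. Drug was given at 10 μmol/kg ip, and horizontal activity was recorded by infrared beam breaks for 6 h in 30 min bins. Three rats per group, compared with saline controls by one-way ANOVA with Dunnett's test.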

[5] = molecular target: T1, D(3) dopamine receptor (Homo sapiens, UniProt P35462); experiment: Agonist activity at human D3 receptor expressed in CHO cells by [35S]GTPgammaS binding assay; format: functional, cell-based
[6] = Cytotoxicity against rat PC12 cells at 0.001 to 30 uM by MTT assay relative to control; format: cell-based; conditions: pc-12, in the assay text read “0.01 to 30 uM” for “0.001 to 30 uM”
Summary of the method: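 PC12 cells were grown in RPMI 1640 with 10% heat-inactivated horse serum and 5% FBS at 37 °C, seeded at 17000 cells/well for 24 h, then exposed to 0.01−30 μM compound. Viability was read by MTT (0.5 mg/mL final, 3−4 h), formazan dissolved in methanol:DMSO, A570 with 690 nm background, relative to untreated controls.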

[7] = molecular target: D(2) dopamine receptor (Homo sapiens) (UniProt P14416); experiment: Agonist activity at human D2 receptor expressed in CHO cells by [35S]GTPgammaS binding assay relative to dopamine; format: functional, cell-based
Summary of the method: (§1)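 Stimulation of [35S]GTPγS binding in CHO cells expressing hD2 or hD3 receptors. EC50 is the concentration giving half-maximal stimulation. […] Mean ± SEM of 3−6 experiments, each in triplicate.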

[8] = Neuroprotective activity against 6-OHDA-induced death of rat PC12 cells assessed as cell viability pretreated for 24 hrs at 20 uM measured 24 hrs post 6-OHDA challenge by MTT assay relative to 6-OHDA-treated control; format: functional; conditions: PC-12, read-out: Activity
[9] = molecular target: T1, D(3) dopamine receptor; experiment: Agonist activity at human D3 receptor expressed in CHO cells by [35S]GTPgammaS binding assay relative to dopamine; format: functional, cell-based; summary of the method: as §1
[10] = Antioxidant activity assessed as DPPH free radical scavenging activity after 30 mins; format: physicochemical; conditions: 0.5 h
[11] = tested on: PC-12; experiment: Neuroprotective activity against 6-OHDA-induced death of rat PC12 cells assessed as cell viability pretreated for 24 hrs measured 24 hrs post 6-OHDA challenge by MTT assay relative to 6-OHDA-treated control; format: functional, cell-based
Summary of the method: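 PC12 cells were pretreated with compound for 24 h; the medium was then replaced and 75 μM 6-OHDA added for a further 24 h. Controls received 0.01% DMSO. Viability was measured by MTT (0.5 mg/mL final, 3−4 h, A570/690 nm). Mean ± SD of at least three experiments, each in four to six replicates.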

[12] = molecular target: D(2) dopamine receptor (Homo sapiens) (UniProt P14416); conditions: CHO, 1 uM
[13] = molecular target: D(2) dopamine receptor (Homo sapiens) (UniProt P14416); conditions: CHO, 200 nM
[14] = molecular target: D(2) dopamine receptor (Homo sapiens) (UniProt P14416); experiment: Antagonist activity against human D2 receptor expressed in CHO cells assessed as inhibition of dopamine-induced [35S]GTPgammaS binding; format: functional, cell-based

Chain of D(3) dopamine receptor (Rattus norvegicus, UniProt P19020) (P19020 whole entry): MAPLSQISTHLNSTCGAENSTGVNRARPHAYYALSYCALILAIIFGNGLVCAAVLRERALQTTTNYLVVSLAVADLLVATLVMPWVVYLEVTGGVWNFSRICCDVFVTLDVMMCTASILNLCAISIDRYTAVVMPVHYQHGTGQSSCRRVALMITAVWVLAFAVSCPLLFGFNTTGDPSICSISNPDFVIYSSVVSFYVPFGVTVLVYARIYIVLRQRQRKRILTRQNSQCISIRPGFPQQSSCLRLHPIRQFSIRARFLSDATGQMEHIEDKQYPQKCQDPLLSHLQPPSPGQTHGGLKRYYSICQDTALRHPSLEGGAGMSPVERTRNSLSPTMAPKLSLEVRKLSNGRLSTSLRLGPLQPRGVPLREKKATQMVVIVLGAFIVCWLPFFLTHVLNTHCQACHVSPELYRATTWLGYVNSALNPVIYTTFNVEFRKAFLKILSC
T1 sequence (P35462 whole entry): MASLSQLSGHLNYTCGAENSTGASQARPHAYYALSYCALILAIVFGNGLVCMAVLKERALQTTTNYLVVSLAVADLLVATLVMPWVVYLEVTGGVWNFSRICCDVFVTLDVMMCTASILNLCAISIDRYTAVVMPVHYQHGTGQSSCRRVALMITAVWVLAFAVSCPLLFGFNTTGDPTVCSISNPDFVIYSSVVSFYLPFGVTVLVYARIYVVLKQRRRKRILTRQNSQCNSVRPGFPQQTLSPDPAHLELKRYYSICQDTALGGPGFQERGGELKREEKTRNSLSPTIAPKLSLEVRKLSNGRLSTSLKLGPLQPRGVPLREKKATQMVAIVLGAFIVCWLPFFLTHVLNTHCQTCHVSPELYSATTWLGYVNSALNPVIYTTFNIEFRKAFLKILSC
Chain of D(2) dopamine receptor (Homo sapiens) (P14416 whole entry): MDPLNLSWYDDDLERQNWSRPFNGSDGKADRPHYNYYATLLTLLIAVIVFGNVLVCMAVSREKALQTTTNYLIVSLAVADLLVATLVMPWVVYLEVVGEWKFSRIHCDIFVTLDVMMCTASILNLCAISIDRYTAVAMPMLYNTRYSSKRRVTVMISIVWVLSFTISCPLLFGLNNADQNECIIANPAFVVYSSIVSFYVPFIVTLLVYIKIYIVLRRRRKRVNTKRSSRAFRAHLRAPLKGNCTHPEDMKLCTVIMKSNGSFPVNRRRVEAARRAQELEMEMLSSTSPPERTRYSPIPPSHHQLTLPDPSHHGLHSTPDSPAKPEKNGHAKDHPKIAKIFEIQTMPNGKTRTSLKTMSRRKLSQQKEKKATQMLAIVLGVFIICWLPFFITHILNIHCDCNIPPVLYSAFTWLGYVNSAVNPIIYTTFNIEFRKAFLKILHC
Chain of D(2) dopamine receptor (P61169 whole entry): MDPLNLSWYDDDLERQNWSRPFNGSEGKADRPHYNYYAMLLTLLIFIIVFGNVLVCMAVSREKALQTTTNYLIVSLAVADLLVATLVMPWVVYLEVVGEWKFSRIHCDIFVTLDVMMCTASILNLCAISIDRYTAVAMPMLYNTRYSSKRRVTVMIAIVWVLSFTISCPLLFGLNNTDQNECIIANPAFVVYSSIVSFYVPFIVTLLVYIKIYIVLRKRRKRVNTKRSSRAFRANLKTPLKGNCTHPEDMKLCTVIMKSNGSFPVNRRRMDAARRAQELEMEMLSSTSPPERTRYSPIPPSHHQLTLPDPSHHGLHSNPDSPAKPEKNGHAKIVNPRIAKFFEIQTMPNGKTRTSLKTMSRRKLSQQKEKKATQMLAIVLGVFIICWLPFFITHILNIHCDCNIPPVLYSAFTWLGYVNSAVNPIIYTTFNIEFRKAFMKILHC

Row | SMILES | Ki [1] [nM] | Ki [3] [nM] | Ratio Ki [2] | further results
1 | CCCN(CCN1CCN(Cc2c[nH]c3ccc(OC)cc23)CC1)C1CCc2nc(N)sc2C1 (racemic) | 1640 | 15.9 | 101 | 
2 | CCCN[C@H]1CCc2nc(N)sc2C1 |  |  |  | Activity [4]: Active
3 | CCCN(CCN1CCN(c2ccc3cc[nH]c3c2Cl)CC1)[C@H]1CCc2nc(N)sc2C1.O=C(O)C(F)(F)F | 16.4 | 1.15 |  | EC50 [5]: 1.41 nM; Activity [6]: Non-toxic; Emax [7]: 101%; viability at 20 µM [8]: 30%; Emax [9]: 113%; Activity [10]: Dose-dependent effect; Activity [4]: Active; Activity [11]: Dose-dependent effect
4 | CCCN(CCN1CCN(c2cc(F)c3[nH]ccc3c2)CC1)[C@H]1CCc2nc(N)sc2C1 | 156 | 3.66 | 43 | 
5 | CCCN(CCC)CCc1cccc2c1CC(=O)N2 |  |  |  | Activity [4]: Active
6 | CCCN(CCN1CCN(Cc2c[nH]c3ccc(Br)cc23)CC1)C1CCc2nc(N)sc2C1 (racemic) | 376 | 12.9 | 29 | 
7 | CCCN1CCC[C@@H](c2cccc(O)c2)C1 |  |  |  | Ke [12]: 383 nM; Emax [7]: 19.8%; Emax [9]: 52%; Ke [13]: 362 nM; Ke [14]: 372 nM
8 | CCCN(CCN1CCN(c2c(Cl)ccc3[nH]ccc23)CC1)[C@H]1CCc2nc(N)sc2C1 | 74.5 | 0.87 |  | EC50 [5]: 3.93 nM; Emax [7]: 87.6%; Emax [9]: 104%

Second part, led by results:

Row | Ki [1] [nM] | Ki [3] [nM] | SMILES | Ratio Ki [2] | further results
9 | 1160 | 13.8 | CCCN(CCN1CCN(Cc2c[nH]c3cccc(Cl)c23)CC1)C1CCc2nc(N)sc2C1 (racemic) | 84 | 
10 | 992 | 8.87 | CCCN(CCN1CCN(Cc2c[nH]c3cccc(F)c23)CC1)C1CCc2nc(N)sc2C1 (racemic) | 112 | 
11 | 854 | 12.1 | CCCN(CCN1CCN(Cc2c[nH]c3ccc(F)cc23)CC1)C1CCc2nc(N)sc2C1 (racemic) | 71 | 
12 | 1880 | 25 | CCCN(CCN1CCN(Cc2c[nH]c3cccc(OC)c23)CC1)C1CCc2nc(N)sc2C1 (racemic) | 75 | 

From ChEMBL document CHEMBL3739358 (J Med Chem, 2015)
